Measured values published in article PMC10249145 (Cardiovascular & hematological agents in medicinal chemistry, 2023).

Biological target: T1, human FXIIa (Homo sapiens, UniProt P00748)
T1 sequence (P00748 20-615): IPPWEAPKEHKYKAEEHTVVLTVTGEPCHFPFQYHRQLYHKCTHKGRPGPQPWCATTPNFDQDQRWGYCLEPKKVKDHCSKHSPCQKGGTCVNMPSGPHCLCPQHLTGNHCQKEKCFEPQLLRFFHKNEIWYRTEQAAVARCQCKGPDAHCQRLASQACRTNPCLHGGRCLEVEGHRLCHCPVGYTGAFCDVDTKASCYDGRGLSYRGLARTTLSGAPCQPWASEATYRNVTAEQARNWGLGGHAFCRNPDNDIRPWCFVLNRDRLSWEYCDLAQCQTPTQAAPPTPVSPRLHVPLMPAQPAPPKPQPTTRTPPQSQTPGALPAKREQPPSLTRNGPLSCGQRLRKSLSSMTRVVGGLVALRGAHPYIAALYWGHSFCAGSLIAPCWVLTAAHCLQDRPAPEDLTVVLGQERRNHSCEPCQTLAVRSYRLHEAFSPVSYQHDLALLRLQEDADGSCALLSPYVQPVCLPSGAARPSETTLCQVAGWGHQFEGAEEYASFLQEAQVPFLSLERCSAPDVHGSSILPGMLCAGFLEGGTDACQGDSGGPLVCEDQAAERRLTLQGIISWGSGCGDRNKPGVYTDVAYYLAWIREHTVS
Experiment: Direct inhibition of human FXIIa, chromogenic substrate hydrolysis assay
Format: biochemical
Settings: ± 1 S.E.; for IC50: Tris-HCl buffer pH 7.4, 37 °C; for DeltaY (efficacy of inhibition) / HS (Hill slope): pH 7.4, 37 °C
Method in brief: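 Human FXIIa (stock 200 nM) was preincubated for 5 min with test compound or vehicle in Tris-HCl pH 7.4 with NaCl, 2.5 mM CaCl2, 0.1% PEG8000 and 0.02% Tween80 at 37 °C. Spectrozyme FXIIa (stock 5 mM) was then added. Twelve in-well concentrations (500–0.0025 μM) were tested. Residual activity was taken from the initial A405 rate, and a logistic fit gave IC50, efficacy and Hill slope (±1 S.E.).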

IC50 (IC50, human FXIIa) [µM]	DeltaY (efficacy of inhibition) (human FXIIa) [%]	HS (Hill slope) (human FXIIa)	IC50 (human FXIIa) [µM]	SMILES
699	122.4 ± 23.4	1.05 ± 0.55		CC(C)(C)c1ccc(C(=O)n2nc(C(=O)O)nc2N)cc1 [Inhibitor 4, 5-amino-1-(4-(tert-butyl)benzoyl)-1H-1,2,4-triazole-3-carboxylic acid]
	103 ± 5	1.26 ± 0.27	340 ± 30.5	CNC(=O)c1nc(N)n(C(=O)c2ccc(C(C)(C)C)cc2)n1 [Inhibitor 5, 5-amino-1-(4-(tert-butyl)benzoyl)-N-methyl-1-1H-1,2,4-triazole-3-carboxamide]
